Reference: ChEMBL document CHEMBL1155929, “3-(4-(6-Fluoroalkoxy-3,4-dihydroisoquinoline-2(1H)-yl)cyclohexyl)-1H-indole-5-carbonitriles for SERT imaging: chemical synthesis, evaluation in vitro and radiofluorination” (Bioorg Med Chem Lett, 2008)

Tests used:
Cortex = assay: Stability in rat cortex at pH 7.2 to 7.4 after 120 mins; format: ADME, tissue-based; conditions: buffer, pH 7.2, 2 h
Procedure, shortened: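 18F tracer incubated at 37 °C in rat cortex homogenate in Tris-HCl, pH 7.2–7.4, for up to 120 min. Sampled every 30 min and analysed by radio-HPLC and TLC.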

[1] = Partition coefficient, log D at pH 7.2 to 7.4 by HPLC Multisorb; format: physicochemical; conditions: octanol/water
Procedure, shortened: (§1)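 HPLC log D on Multisorb RP18-7 or Supelcosil ABZ+ Plus columns. Gradient from 5% MeCN + 20 mM ammonium acetate to 80% MeCN + 20 mM ammonium acetate over 55 min at 1 ml/min. n ≥ 3 per standard or sample.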

[2] = Partition coefficient, log D at pH 7.2 to 7.4 by HPLC Supelcosil; format: physicochemical; conditions: octanol/water; procedure, shortened: as §1
[3] = Stability in aqueous sodium hydroxide at 80 degC after 30 mins; format: physicochemical; conditions: buffer, 0.5 h
Procedure, shortened: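 18F tracer held in 0.1 or 1.3 M aqueous NaOH at 80 °C. Analysed by radio-HPLC and TLC.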

[4] = Partition coefficient, log D in phosphate buffer at pH 7.2 to 7.4 by extractive method; format: physicochemical; conditions: octanol/water
Procedure, shortened: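 Batch n-octanol–buffer extraction of the 18F-labelled tracer. Buffers were 50 mM Sørensen phosphate pH 7.2, Dulbecco's PBS pH 7.2, and 30 mM Tris-HCl pH 7.4. n = 3 per buffer system.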

[5] = molecular target: T1, Sodium-dependent serotonin transporter (Homo sapiens, UniProt P31645); assay: biochemical; format: cell-based, HEK293
Target sequence in this assay (P31645 whole entry): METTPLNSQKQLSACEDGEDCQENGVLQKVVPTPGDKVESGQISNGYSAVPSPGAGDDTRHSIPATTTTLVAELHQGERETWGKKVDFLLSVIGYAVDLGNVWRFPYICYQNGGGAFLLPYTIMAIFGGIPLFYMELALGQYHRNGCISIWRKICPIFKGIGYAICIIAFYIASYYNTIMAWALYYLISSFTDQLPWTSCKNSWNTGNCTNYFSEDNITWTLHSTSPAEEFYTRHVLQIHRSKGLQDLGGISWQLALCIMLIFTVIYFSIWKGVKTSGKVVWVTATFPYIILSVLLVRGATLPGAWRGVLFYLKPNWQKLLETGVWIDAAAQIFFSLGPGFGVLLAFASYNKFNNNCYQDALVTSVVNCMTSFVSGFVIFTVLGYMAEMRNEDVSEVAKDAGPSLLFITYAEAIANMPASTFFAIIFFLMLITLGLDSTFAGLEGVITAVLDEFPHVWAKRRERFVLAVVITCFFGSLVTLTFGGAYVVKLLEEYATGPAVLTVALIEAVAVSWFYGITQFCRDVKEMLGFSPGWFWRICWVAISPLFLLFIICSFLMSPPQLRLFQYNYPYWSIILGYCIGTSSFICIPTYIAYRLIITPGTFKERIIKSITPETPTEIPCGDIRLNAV

[6] = molecular target: T1, Sodium-dependent serotonin transporter; assay: biochemical; format: cell-based, HEK293; remark: listed apart in the source
Target sequence in this assay (P31645 whole entry): as above

[7] = molecular target: Sodium-dependent dopamine transporter (Homo sapiens, UniProt Q01959); assay: Displacement of [3H]WIN-35428 from human DAT expressed in HEK293 cells; format: cell-based
Procedure, shortened: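 Homogenate of HEK293 cells stably expressing hDAT, in 50 mM Tris-HCl pH 7.4, 100 mM NaCl. Incubated with 0.5 nM [3H]WIN35,428 (KD 24.1 nM) and 6-12 test concentrations on ice for 120 min. Nonspecific binding with 10 µM GBR12909. IC50 from triplicates per experiment; Ki calculated.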

[8] = molecular target: T2, 5-hydroxytryptamine receptor 1A (Rattus norvegicus, UniProt P19327); assay: Displacement of [3H]8-OH-DPAT from 5HT1A receptor in rat cortical membrane; format: cell membranes
T2 sequence (P19327 whole entry): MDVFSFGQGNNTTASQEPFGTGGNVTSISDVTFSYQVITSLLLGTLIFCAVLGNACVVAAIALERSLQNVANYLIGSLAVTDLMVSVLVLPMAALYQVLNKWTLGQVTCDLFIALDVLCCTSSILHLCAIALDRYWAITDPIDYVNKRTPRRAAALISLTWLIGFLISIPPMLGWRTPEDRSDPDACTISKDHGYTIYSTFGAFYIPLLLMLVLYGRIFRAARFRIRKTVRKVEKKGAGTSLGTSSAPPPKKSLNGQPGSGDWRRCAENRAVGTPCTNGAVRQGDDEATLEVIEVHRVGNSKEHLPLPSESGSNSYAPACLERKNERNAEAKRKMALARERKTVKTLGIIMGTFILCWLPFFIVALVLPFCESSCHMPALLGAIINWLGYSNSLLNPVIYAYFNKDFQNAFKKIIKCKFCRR
Procedure, shortened: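 Rat cortical membrane homogenate diluted in 50 mM Tris-HCl pH 7.4, 4 mM CaCl2, 0.1% ascorbic acid. Incubated with 0.3 nM [3H]-8-OH-DPAT and 6-12 test concentrations at 21 °C for 60 min. Nonspecific binding defined with 10 µM serotonin hydrochloride. IC50 from triplicates per experiment, at least three independent experiments; Ki calculated.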

[9] = molecular target: T1, Sodium-dependent serotonin transporter; assay: Ratio of Ki for displacement of [3H]paroxetine to displacement of [3H]citalopram from human SERT expressed in […] cells; format: cell-based
Target sequence in this assay (P31645 whole entry, looked up): as the sequence (P31645 whole entry) above

[10] = molecular target: Sodium-dependent noradrenaline transporter (Homo sapiens, UniProt P23975); assay: Displacement of [3H]nisoxetine from human NET expressed in HEK293 cells; format: cell-based
Procedure, shortened: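 Homogenate of HEK293 cells stably expressing hNET, in 50 mM Tris-HCl pH 7.4, 120 mM NaCl, 5 mM KCl. Incubated with 0.5 nM [3H]nisoxetine (KD 6.77 nM) and 6-12 test concentrations at 21 °C for 60 min. Nonspecific binding with 100 µM protriptyline. IC50 from triplicates per experiment; Ki calculated.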

[11] = Protein binding in rat plasma by acetonitrile precipitation; format: ADME, cell-free; conditions: read-out: PB (converted)
Procedure, shortened: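 18F tracer incubated in freshly isolated rat plasma (protein 95 mg/ml) for 30 min at 37 °C. Protein precipitated with MeCN and extracted twice. Centrifuged at 2000g for 30 min at room temperature; n = 3.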

Sequence of Sodium-dependent noradrenaline transporter (P23975 whole entry): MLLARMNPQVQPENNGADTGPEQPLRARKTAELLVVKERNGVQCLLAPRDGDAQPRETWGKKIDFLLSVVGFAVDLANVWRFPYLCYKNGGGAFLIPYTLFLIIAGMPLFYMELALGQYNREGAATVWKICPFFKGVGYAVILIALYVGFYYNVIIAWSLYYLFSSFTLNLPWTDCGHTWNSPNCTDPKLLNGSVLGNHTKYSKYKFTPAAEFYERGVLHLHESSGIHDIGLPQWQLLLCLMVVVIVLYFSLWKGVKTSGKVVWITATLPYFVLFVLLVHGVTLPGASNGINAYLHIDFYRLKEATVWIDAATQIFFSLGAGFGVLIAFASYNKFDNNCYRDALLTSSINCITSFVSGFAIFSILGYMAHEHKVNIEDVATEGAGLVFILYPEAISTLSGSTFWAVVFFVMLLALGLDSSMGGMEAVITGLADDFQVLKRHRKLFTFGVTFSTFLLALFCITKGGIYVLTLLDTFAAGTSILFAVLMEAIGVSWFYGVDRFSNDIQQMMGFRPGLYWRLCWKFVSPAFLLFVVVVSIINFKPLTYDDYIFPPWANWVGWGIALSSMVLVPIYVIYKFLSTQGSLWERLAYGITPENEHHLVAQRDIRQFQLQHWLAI
Sequence of Sodium-dependent dopamine transporter (Q01959 whole entry): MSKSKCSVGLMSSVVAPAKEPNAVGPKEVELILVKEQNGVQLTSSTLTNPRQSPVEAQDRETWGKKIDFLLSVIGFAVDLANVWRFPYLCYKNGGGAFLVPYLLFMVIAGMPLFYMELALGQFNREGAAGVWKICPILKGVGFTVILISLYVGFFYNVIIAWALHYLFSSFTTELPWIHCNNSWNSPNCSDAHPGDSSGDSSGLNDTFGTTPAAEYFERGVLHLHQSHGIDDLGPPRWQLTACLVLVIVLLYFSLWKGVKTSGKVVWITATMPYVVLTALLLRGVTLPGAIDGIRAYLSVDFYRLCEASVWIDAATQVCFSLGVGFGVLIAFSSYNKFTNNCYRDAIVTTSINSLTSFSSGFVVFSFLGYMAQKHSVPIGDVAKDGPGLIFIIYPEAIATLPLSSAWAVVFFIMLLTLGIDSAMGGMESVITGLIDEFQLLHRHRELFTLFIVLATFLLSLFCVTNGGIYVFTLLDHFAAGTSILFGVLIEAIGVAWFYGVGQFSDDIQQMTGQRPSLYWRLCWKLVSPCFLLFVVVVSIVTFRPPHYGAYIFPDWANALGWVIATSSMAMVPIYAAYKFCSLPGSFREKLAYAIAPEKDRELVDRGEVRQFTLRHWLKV

| SMILES | Stability (Cortex) | logD [1] | chromatographic logD [2] | Stability [3] | logD [4] | Ki [5] | Ki [6] | Ki [7] | Ki [8] | fold change (FC) [9] | Ki [10] | fraction unbound [11] |
| --- | --- | --- | --- | --- | --- | --- | --- | --- | --- | --- | --- | --- |
| N#Cc1ccc2[nH]cc([C@H]3CC[C@H](N4CCc5cc(OCCC[18F])ccc5C4)CC3)c2c1 | Stable | 3.27 | 2.49 | Stable | 2.36 |  |  |  |  |  |  |  |
| COc1ccc2c(c1)CCN([C@H]1CC[C@H](c3c[nH]c4ccc(C#N)cc43)CC1)C2 |  |  |  |  |  | 73.7 nM | 518 nM | 462 nM | 267 nM | 7 | 96.7 nM |  |
| COc1ccc2c(c1)CCN([C@H]1CC[C@@H](c3c[nH]c4ccc(C#N)cc43)CC1)C2 |  |  |  |  |  | 4.1 nM | 165 nM | 370 nM | 13100 nM | 40.2 | 1020 nM |  |
| N#Cc1ccc2[nH]cc([C@H]3CC[C@H](N4CCc5cc(OCCCF)ccc5C4)CC3)c2c1 |  |  |  |  |  | 327 nM | 2310 nM | 343 nM | 2860 nM | 7.1 | 102 nM |  |
| N#Cc1ccc2[nH]cc([C@H]3CC[C@H](N4CCc5ccccc5C4)CC3)c2c1 |  |  |  |  |  | 90.7 nM | 286 nM | 309 nM | 2530 nM | 3.2 | 184 nM |  |
| N#Cc1ccc2[nH]cc([C@H]3CC[C@@H](N4CCc5cc(OCCCF)ccc5C4)CC3)c2c1 |  |  |  |  |  | 6.16 nM | 914 nM | 366 nM | 5670 nM | 140 | 772 nM |  |
| Cc1ccc(Sc2ccccc2CN(C)C)c(N)c1 |  |  |  |  |  | 0.73 nM | 2.03 nM |  |  |  |  |  |
| N#Cc1ccc2[nH]cc([C@H]3CC[C@@H](N4CCc5cc(OCCC[18F])ccc5C4)CC3)c2c1 | Stable | 3.27 | 2.54 | Stable | 2.47 |  |  |  |  |  |  | 0.973 |
| N#Cc1ccc2[nH]cc([C@H]3CC[C@@H](N4CCc5ccccc5C4)CC3)c2c1 |  |  |  |  |  | 4.51 nM | 189 nM | 424 nM | > 1000 nM | 41.9 | 1430 nM |  |
